Source: ChEMBL document CHEMBL1155517, “Rational design of a topical androgen receptor antagonist for the suppression of sebum production with properties suitable for follicular delivery” (J Med Chem, 2010)
Activity calls are given as the source filed them. The rule behind the calls is not given here.

What was measured:
Androgen receptor [1] = target: T1, Androgen receptor (Homo sapiens, UniProt P10275); test: Displacement of [3H]DHT from human AR expressed in baculovirus Sf9 cells system by scintillation counting
T1 sequence (P10275 whole entry): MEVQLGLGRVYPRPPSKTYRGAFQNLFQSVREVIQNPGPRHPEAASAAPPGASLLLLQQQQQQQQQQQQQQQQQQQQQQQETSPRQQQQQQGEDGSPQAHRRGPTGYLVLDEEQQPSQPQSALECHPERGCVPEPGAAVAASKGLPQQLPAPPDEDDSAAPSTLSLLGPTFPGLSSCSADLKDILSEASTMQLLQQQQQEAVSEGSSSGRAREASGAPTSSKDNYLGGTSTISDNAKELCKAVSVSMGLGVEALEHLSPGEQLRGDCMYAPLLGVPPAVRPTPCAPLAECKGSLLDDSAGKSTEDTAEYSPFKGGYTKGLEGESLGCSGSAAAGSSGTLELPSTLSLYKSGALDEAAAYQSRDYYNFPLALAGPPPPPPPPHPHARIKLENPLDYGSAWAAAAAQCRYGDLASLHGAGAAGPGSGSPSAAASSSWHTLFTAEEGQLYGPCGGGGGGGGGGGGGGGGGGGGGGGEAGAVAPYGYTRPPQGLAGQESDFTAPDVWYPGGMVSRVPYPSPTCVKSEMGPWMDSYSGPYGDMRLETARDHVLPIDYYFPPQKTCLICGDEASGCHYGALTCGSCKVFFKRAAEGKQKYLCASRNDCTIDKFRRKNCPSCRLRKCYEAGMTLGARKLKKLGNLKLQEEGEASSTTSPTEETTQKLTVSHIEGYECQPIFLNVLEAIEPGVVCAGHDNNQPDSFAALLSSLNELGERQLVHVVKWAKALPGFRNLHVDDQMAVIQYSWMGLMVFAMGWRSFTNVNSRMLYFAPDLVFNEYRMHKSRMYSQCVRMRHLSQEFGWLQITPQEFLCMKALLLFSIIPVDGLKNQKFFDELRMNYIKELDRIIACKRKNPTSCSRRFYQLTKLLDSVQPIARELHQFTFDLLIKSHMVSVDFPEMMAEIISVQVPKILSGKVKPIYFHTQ

Androgen receptor [2] = target: T1, Androgen receptor; test: Antagonist activity at androgen receptor in human MDA-MB-453 cells coexpressing MMTV-ARE reporter gene assessed as inhibition of DHT-induced response; type: functional, cell-based
Progesterone receptor = target: T2, Progesterone receptor (Homo sapiens, UniProt P06401); test: Binding affinity to progesterone receptor by PRB assay
T2 sequence (P06401 whole entry): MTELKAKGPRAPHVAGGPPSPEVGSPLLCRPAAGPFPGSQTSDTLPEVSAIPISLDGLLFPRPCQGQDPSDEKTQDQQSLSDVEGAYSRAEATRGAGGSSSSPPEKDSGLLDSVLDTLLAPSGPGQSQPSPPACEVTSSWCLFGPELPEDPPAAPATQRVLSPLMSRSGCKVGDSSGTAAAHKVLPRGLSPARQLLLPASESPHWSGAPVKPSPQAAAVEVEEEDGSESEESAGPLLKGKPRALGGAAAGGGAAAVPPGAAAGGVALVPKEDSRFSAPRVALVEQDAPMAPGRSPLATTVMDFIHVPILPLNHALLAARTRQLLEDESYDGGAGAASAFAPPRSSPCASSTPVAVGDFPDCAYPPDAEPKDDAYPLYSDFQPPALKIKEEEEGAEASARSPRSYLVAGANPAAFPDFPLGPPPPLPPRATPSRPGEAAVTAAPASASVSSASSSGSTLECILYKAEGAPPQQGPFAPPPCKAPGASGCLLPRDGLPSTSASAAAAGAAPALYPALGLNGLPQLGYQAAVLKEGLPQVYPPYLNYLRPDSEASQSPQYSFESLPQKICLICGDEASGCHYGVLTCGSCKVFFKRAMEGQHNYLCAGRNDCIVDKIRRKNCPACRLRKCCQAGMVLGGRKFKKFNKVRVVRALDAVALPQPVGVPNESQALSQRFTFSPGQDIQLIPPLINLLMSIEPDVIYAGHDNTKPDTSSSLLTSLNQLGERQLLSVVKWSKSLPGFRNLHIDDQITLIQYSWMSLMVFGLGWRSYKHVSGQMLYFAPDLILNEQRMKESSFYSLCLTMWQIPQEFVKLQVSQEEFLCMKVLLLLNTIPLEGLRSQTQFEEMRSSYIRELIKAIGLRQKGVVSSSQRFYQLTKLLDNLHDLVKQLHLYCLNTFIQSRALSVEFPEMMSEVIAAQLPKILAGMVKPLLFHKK

[3] = Artificial human sebum-water partition coefficient, log K of the compound; type: physicochemical
How it was run: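 About 5 mg artificial human sebum, spiked with drug at 1 mg/250 μL sebum, was equilibrated with 1 mL saturated aqueous solution at 37 C for 15 h. Drug concentration in the aqueous phase was then analysed, and the sebum–water partition coefficient was derived from it.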

Syrian golden hamster [4] = test: Inhibition of cholesterol ester in Syrian golden hamster ear model for sebum at 1% administered topically BID 5 days a week for 2 weeks measured 18 to 24 hrs after the final dose; type: functional, Mesocricetus auratus
Syrian golden hamster [5] = test: Inhibition of wax ester in Syrian golden hamster ear model for sebum at 1% administered topically BID 5 days a week for 2 weeks measured 18 to 24 hrs after the final dose; type: functional, Mesocricetus auratus
Estrogen receptor = target: T3, Estrogen receptor (Homo sapiens, UniProt P03372); test: Binding affinity to estrogen receptor
T3 sequence (P03372 whole entry): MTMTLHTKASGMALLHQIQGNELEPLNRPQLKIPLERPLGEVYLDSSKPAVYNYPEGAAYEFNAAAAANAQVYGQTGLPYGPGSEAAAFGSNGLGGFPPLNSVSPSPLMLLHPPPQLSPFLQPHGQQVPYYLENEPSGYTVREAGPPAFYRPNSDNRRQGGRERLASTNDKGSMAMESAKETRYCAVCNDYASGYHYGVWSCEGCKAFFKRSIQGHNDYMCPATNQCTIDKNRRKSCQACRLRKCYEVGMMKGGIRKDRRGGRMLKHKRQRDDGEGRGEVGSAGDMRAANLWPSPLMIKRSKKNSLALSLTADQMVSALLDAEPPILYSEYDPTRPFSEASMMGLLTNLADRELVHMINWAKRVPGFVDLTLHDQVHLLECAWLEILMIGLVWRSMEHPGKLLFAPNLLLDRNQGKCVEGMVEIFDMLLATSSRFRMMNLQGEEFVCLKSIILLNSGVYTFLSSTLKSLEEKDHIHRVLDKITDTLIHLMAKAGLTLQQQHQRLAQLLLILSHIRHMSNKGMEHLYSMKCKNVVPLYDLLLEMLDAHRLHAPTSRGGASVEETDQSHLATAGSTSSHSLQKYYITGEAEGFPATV

[6] = Binding affinity to thyroid hormone receptor
Glucocorticoid receptor = target: T4, Glucocorticoid receptor (Homo sapiens, UniProt P04150); test: Binding affinity to glucocorticoid receptor
T4 sequence (P04150 whole entry): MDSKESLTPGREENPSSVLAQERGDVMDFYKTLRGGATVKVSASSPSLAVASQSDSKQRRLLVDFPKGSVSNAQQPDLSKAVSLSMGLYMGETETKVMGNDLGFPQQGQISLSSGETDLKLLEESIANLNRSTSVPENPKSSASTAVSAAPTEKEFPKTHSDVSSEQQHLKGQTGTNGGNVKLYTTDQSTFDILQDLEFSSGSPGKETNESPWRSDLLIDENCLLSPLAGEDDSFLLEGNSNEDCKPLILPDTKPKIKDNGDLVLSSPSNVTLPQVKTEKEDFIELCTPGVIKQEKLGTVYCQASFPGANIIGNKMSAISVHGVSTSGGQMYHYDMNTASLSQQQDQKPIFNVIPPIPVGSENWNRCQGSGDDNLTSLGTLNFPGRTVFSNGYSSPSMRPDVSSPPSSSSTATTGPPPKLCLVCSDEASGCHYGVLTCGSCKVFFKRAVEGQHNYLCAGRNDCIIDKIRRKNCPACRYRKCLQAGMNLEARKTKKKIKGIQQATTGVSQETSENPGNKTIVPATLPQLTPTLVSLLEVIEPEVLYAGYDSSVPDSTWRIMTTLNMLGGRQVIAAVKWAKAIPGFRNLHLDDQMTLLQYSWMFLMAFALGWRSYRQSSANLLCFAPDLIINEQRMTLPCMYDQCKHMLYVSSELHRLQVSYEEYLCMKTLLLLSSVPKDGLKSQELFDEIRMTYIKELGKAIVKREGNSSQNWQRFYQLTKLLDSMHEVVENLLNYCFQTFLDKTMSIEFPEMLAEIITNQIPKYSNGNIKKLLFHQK

[7] = Hamster sebum-water partition coefficient, log K of the compound; type: ADME
[8] = Octanol-buffer partition coefficient, log D at pH 7.4; type: physicochemical; settings: read-out: LogD7.4
Syrian golden hamster [9] = test: Inhibition of wax ester in Syrian golden hamster ear model for sebum administered topically BID 5 days a week for 2 weeks measured 18 to 24 hrs after the final dose; type: functional, Mesocricetus auratus
How it was run: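 Golden Syrian hamster ear model with twice-daily topical dosing for 2 weeks in the vehicle chosen for phase 1 studies. Wax ester production was measured across a range of doses, and ED50 was expressed as % dose. Data are mean ± SEM, N = 5.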

Syrian golden hamster [10] = test: Reduction in wax ester-associated sebaceous gland size decrease in Syrian golden hamster ear model for sebum administered topically BID 5 days a week for 2 weeks measured 18 to 24 hrs after the final dose; type: functional, organism-based; settings: Mesocricetus auratus
How it was run: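 Hamsters were dosed on the ear twice daily for 2 weeks. Sebaceous gland size was quantified by fatty acid synthase immunohistochemical staining and correlated with wax ester reduction by correlation coefficient.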

Syrian golden hamster [11] = test: Toxicity in Syrian golden hamster ear model for sebum assessed as cytotoxicity-mediated sebaceous gland size administered topically BID 5 days a week for 2 weeks measured 18 to 24 hrs after the final dose; type: organism-based, Mesocricetus auratus; settings: in vivo, topical_or_ocular
How it was run: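 After 2 weeks of twice-daily topical application to hamster ears, sebocytes were examined histopathologically for cytotoxic changes alongside the reduction in sebaceous gland size.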

[12] = Drug level in Syrian golden hamster sebaceous gland at 0.2% administered topically after 8 hrs; type: ADME, tissue-based, Mesocricetus auratus; settings: topical or ocular, read-out: Drug uptake
[13] = Elimination half life in Syrian golden hamster sebaceous gland at 0.2% administered topically after 8 hrs; type: ADME, tissue-based, Mesocricetus auratus; settings: topical or ocular, read-out: beta t1/2 (converted)
[14] = Intrinsic clearance in human liver microsomes after 1 hr by LC/MS/MS method; type: ADME, Microsome
[15] = Clearance in rat at 1 mg/kg, iv; type: ADME, organism-based; parameters: dose 1 mg/kg, route intravenous; settings: in vivo
[16] = Clearance in human; type: ADME, organism-based; settings: in vivo
Rattus norvegicus [17] = test: Liver blood flow in rat at 1 mg/kg, iv; type: ADME, organism-based; parameters: dose 1 mg/kg, route intravenous; settings: in vivo
Mus musculus [18] = test: Toxicity in BALB/c mouse assessed as skin sensitization at 25% administered for 4 days; type: organism-based; settings: in vivo, 96 h
Mus musculus [19] = test: Toxicity in BALB/c mouse assessed as lymph node contact hypersensitivity at 25% administered for 4 days; type: organism-based; settings: in vivo, 96 h
Sus scrofa [20] = test: Toxicity in minipig assessed as dermal toleration at 25% administered topically BID for 7 days; type: organism-based; settings: pig, in vivo, topical_or_ocular, 168 h
Sus scrofa [21] = test: Toxicity in minipig assessed as systemic antiandrogenic effect at 25% administered topically BID for 7 days; type: organism-based; settings: pig, in vivo, topical_or_ocular, 168 h
Rattus norvegicus [22] = test: Toxicity in Sprague-Dawley rat assessed as systemic antiandrogenic effect at 0.5 to 300 mg/kg, po administered once-daily for 7 days; type: organism-based; parameters: dose 0.5-300 mg/kg, route oral; settings: in vivo, 168 h
Syrian golden hamster [23] = test: Inhibition of cholesterol ester in Syrian golden hamster ear model for sebum at 1.5% administered topically BID 5 days a week for 2 weeks measured 18 to 24 hrs after the final dose; type: functional, Mesocricetus auratus
Syrian golden hamster [24] = test: Inhibition of wax ester in Syrian golden hamster ear model for sebum at 1.5% administered topically BID 5 days a week for 2 weeks measured 18 to 24 hrs after the final dose; type: functional, Mesocricetus auratus

| Compound | IC50 (Androgen receptor [1]) [nM] | IC50 (Androgen receptor [2]) [nM] | IC50 (Progesterone receptor) [nM] | log K [3] | inhibition (INH) (Syrian golden hamster [4]) [%] | inhibition (INH) (Syrian golden hamster [5]) [%] | logD [8] | further results |
| --- | --- | --- | --- | --- | --- | --- | --- | --- |
| CC1(C)CN(Cc2ccccc2F)C(=O)[C@@H]1Oc1ccc(C#N)c(C(F)(F)F)c1 | 174 | 44 | 4820 | 3.95 | 42 | 72 |  |  |
| CC1(C)CN(Cc2ccccc2)C(=O)[C@@H]1Oc1ccc(C#N)c(C(F)(F)F)c1 | 100 | 38 | 4400 | 3.92 | 61 | 78 | 4.88 | IC50 (Estrogen receptor): > 10000 nM; IC50 [6]: > 10000 nM; IC50 (Glucocorticoid receptor): > 10000 nM; log K [7]: 3.85; ED50 (Syrian golden hamster [9]): 0.02 mg/cm2; Activity (Syrian golden hamster [10]): Active; Activity (Syrian golden hamster [11]): Non-toxic; concentration at 8 h [12]: 156 µM; half-life [13]: 7 h; CLint scaled [14]: 121 mL/min/kg; clearance [15]: 57 mL/min/kg; clearance [16]: 16 mL/min/kg; LBF (Rattus norvegicus [17]): 80%; Activity (Mus musculus [18]): Non-toxic; Activity (Mus musculus [19]): Non-toxic; Activity (Sus scrofa [20]): Non-toxic; Activity (Sus scrofa [21]): Non-toxic; Activity (Rattus norvegicus [22]): Non-toxic |
| CSc1ccc(CN2CC(C)(C)[C@@H](Oc3ccc(C#N)c(C(F)(F)F)c3)C2=O)cc1 | 316 | 28 | > 10000 | 4.6 |  |  |  | inhibition (INH) (Syrian golden hamster [23]): 75%; inhibition (INH) (Syrian golden hamster [24]): 89% |
| N#Cc1ccc(O[C@@H]2CCCC[C@H]2C#N)cc1C(F)(F)F |  |  |  | 3.03 |  |  | 3.4 |  |
| N#Cc1ccc(Oc2ccc(F)cc2F)cc1C(F)(F)F | 488 | 60 | > 10000 | 4.06 | 24 | 31 |  |  |
| CCCN1CC(C)(C)[C@@H](Oc2ccc(C#N)c(C(F)(F)F)c2)C1=O |  |  |  | 2.74 |  |  | 3.33 |  |
| C[C@H](O)CC[C@H](C)Oc1ccc(C#N)c(C(F)(F)F)c1 |  |  |  | 2.06 |  |  | 3.73 |  |
| N#Cc1ccc(Sc2ccccc2F)cc1C(F)(F)F |  |  | 6950 | 4.48 | 50 | 64 |  |  |
